KCNQ1 act: potentiators or activators of human KCNQ1 potassium channel. CHO-K1 KCNQ1, thallium flux FluxOR fluorescence; active compounds read high. AID 2648. 310,000 tested, 0.35% active. B-score at 10 µM. P51787;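 active = fluorescence ratio B-score, a plate-corrected score, at least three library SD, with initial intensity B-score within 5 SD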
Target sequence (P51787 whole entry, looked up): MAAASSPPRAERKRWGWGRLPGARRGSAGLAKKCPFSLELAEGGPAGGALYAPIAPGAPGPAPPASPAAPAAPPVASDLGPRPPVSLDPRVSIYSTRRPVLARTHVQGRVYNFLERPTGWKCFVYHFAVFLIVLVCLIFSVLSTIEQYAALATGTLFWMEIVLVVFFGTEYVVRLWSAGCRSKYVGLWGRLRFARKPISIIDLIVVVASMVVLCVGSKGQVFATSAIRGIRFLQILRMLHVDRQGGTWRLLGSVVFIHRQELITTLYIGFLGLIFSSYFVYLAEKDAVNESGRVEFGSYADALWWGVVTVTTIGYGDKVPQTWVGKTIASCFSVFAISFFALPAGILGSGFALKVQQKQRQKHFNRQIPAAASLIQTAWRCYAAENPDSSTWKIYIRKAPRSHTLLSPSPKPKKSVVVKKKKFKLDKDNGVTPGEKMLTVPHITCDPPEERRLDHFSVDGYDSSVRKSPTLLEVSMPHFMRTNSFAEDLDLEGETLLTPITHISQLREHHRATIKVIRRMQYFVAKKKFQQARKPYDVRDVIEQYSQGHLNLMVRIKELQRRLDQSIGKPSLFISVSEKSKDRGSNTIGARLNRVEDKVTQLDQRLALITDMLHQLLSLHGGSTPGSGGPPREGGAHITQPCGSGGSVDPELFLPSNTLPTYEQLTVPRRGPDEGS
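Test system: CHO-K1 cells stably expressing KCNQ1 / Medium: assay buffer / Also added: depolarizing K+/Tl+ stimulus, K2SO4 and Tl2SO4 each 12.5 mM in 5x stock / Incubation: 90 min dye loading and 20 min compound exposure, both at room temperature / Signal: thallium influx via FluxOR fluorescence, kinetic imaging / Evaluation: B score of baseline-normalized fluorescence ratio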
hERG rescue: compounds protecting human hERG from proarrhythmic drug block; AID 1511; CHO-hERG, FluxOR thallium flux, dofetilide IC70 present; 310,000 tested, 0.51% active; Q12809; activation (rescue from dofetilide block), less the hit threshold, % at 10 µM;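 active = activation above the mean of controls blocked by dofetilide plus 5 SD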;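 also: thallium influx through hERG after potassium depolarization seen as dye fluorescence rise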
KCNQ1 block: blocks the human KCNQ1 potassium channel; CHO-K1 KCNQ1, FluxOR thallium flux fluorescence; active compounds read high; B-score at 10 µM; 310,000 tested, 1.3% active;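 active = compounds whose thallium flux B-score, printed positive for inhibition, exceeds three library SD while starting fluorescence stays within three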;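 also: channel opened by potassium depolarization with thallium stimulus after 20 min compound exposure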
KCNK9 inh: blocks the human KCNK9 two-pore domain potassium channel. AID 488922. HEK293 KCNK9, FluxOR thallium flux fluorescence; active compounds read low. B-score at 10 µM. Q9NPC2. 310,000 tested, 1.2% active;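 active = ratio B-score over 3 SD below the library mean, with starting fluorescence within 5 SD of its mean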;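 also: negative B-score means less thallium flux so channel inhibition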
KCNK3 inh: human KCNK3 channel inhibition, primary screen | CHO-KCNK3 thallium flux, FluxOR fluorescence; active compounds read low | B-score at 10 µM | 340,000 tested, 0.84% active | AID 602410;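 active = B-score under library mean minus 4 SD, starting fluorescence ratio at most library mean plus 5 SD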;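 also: more negative B-score means stronger inhibition of thallium flux through KCNK3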
Kir21 inh: Kir2.1 (mouse) channel inhibition. P35561. HEK293-Kir2.1, FluxOR thallium flux fluorescence; active compounds read low. B-score at 10 µM. 310,000 tested, 0.85% active. AID 1672;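 active = fluorescence ratio B-score at or below minus 3 SD of library scores, with starting-brightness B-score within 2 SD, cut at about -4.2 in these data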;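 also: channel flux triggered by added potassium and thallium sulfate stimulus; B-score of peak minus minimum fluorescence over baseline after thallium stimulus; more negative B-score means stronger Kir2.1 block with less thallium influx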
* hit, by the source's call. Rows were chosen to be rich in hits. Some 3.7% of all compounds tested hit in one or more screens of this group.

What do the screens show for `Cc1ccc(S(=O)(=O)NC(C(=O)Oc2ccc3c(C(F)(F)F)cc(=O)oc3c2)c2ccccc2)cc1` (configuration not stated)?
KCNQ1 act: inactive; hERG rescue: -12; KCNQ1 block: 6*; KCNK9 inh: inactive; KCNK3 inh: inactive; Kir21 inh: -3.4

How did COc1ccccc1OCCNc1cc(N2CCCCC2)ccc1[N+](=O)[O-] do in these assays?
KCNQ1 act: inactive; hERG rescue: -7; KCNQ1 block: 6*; KCNK9 inh: -6.8*; KCNK3 inh: inactive; Kir21 inh: 2.3

What do the screens show for `CS/C(=N/S(=O)(=O)c1ccc(C)cc1)c1ccccc1`?
KCNQ1 act: inactive; hERG rescue: -7; KCNQ1 block: inactive; KCNK9 inh: inactive; KCNK3 inh: inactive; Kir21 inh: -10*

Results for O=S(=O)(c1ccc2ccccc2c1)N1CCN=C1SCc1cccnc1 ?
KCNQ1 act: inactive; hERG rescue: -13; KCNQ1 block: inactive; KCNK9 inh: inactive; KCNK3 inh: inactive; Kir21 inh: -5*

How did CCn1c(CC(=O)Nc2ccc(F)cc2)nnc1SCC(=O)N1CCOCC1 do in these assays?
KCNQ1 act: inactive; hERG rescue: -6; KCNQ1 block: inactive; KCNK9 inh: inactive; KCNK3 inh: inactive; Kir21 inh: 1

How did O=C(Cn1cnc2ccc(Cl)cc2c1=O)NC1CCS(=O)(=O)C1 (configuration not stated) do in these assays?
KCNK3 inh: inactive

How did CCOC(=O)C1C(c2ccccc2)C(C(=O)OCC)C1c1ccccc1 (configuration not stated) do in these assays?
KCNQ1 act: inactive; hERG rescue: 5.7*; KCNQ1 block: inactive; KCNK9 inh: inactive; KCNK3 inh: inactive; Kir21 inh: 1.1

Results for Cc1cccc(OCCCn2c(=O)sc3ccccc32)c1 ?
KCNQ1 act: inactive; hERG rescue: -12; KCNQ1 block: inactive; KCNK9 inh: inactive; KCNK3 inh: inactive; Kir21 inh: 0.04

How did Cc1cccc(-c2nnc(NC(=O)c3ccc(Cl)cc3)o2)c1 do in these assays?
KCNQ1 act: 9*; hERG rescue: -12; KCNQ1 block: inactive; KCNK9 inh: inactive; KCNK3 inh: inactive; Kir21 inh: -0.24

Results for S=c1[nH]nc(-c2cccs2)n1/N=C/c1cn(-c2ccccc2)nc1-c1cccs1 ?
KCNQ1 act: inactive; hERG rescue: -14; KCNQ1 block: inactive; KCNK9 inh: inactive; KCNK3 inh: inactive; Kir21 inh: -2.4

What do the screens show for `COc1ccccc1NS(=O)(=O)c1ccc(O)c(C(N)=O)c1`?
KCNQ1 act: inactive; hERG rescue: 2; KCNQ1 block: inactive; KCNK9 inh: inactive; KCNK3 inh: inactive; Kir21 inh: -4.2*

What do the screens show for `C/C(=N\Nc1ncnc2sc(C)c(C)c12)c1ccccn1`?
KCNQ1 act: inactive; hERG rescue: -44; KCNQ1 block: 11*; KCNK9 inh: inactive; KCNK3 inh: inactive; Kir21 inh: -2

How did CCOC(=O)c1sc2nc(CSc3ccccc3)nc(N3CCC(C(N)=O)CC3)c2c1C do in these assays?
KCNQ1 act: inactive; hERG rescue: 10*; KCNQ1 block: inactive; KCNK9 inh: inactive; KCNK3 inh: inactive; Kir21 inh: -0.1

What do the screens show for `Cn1c(=O)c2c(nc(N/N=C/c3ccc(OC(=O)c4ccco4)cc3)n2Cc2ccccc2Cl)n(C)c1=O`?
KCNQ1 act: inactive; hERG rescue: -6; KCNQ1 block: 7*; KCNK9 inh: inactive; KCNK3 inh: inactive; Kir21 inh: -0.53

How did CC(C)Cn1c(=O)c2ccccc2n2c(CCC(=O)O)nnc12 do in these assays?
KCNQ1 act: inactive; hERG rescue: -2; KCNQ1 block: inactive; KCNK9 inh: inactive; KCNK3 inh: inactive; Kir21 inh: -2.1

Results for CC(=O)NNC(=O)c1sc(=S)n2c1[nH]c(=O)c1sccc12 ?
KCNQ1 act: inactive; hERG rescue: -10; KCNQ1 block: inactive; KCNK9 inh: inactive; KCNK3 inh: inactive; Kir21 inh: 0.06

Results for O=C1NC(c2cccc(Cl)c2)Oc2ccccc21 (configuration not stated) ?
KCNQ1 act: inactive; hERG rescue: 6.3*; KCNQ1 block: inactive; KCNK9 inh: inactive; KCNK3 inh: inactive; Kir21 inh: 0.55

What do the screens show for `O=C1C(Cc2ccccc2)Nc2ncnc(N3CCc4ccccc4C3)c2N1Cc1ccc(Br)cc1` (configuration not stated)?
KCNQ1 act: inactive; hERG rescue: -13; KCNQ1 block: inactive; KCNK9 inh: -7.7*; Kir21 inh: 0.97

Results for Cc1ccc(C(=O)OCC(=O)N(C)c2ccccc2)cc1C ?
KCNQ1 act: 11*; hERG rescue: -4; KCNQ1 block: inactive; KCNK9 inh: inactive; KCNK3 inh: inactive; Kir21 inh: 0.2

How did CCOc1ccc2[nH]c(C(=O)N/N=C/c3ccccc3OC)cc2c1 do in these assays?
KCNQ1 act: inactive; hERG rescue: -7; KCNQ1 block: inactive; KCNK9 inh: -7.9*; KCNK3 inh: inactive; Kir21 inh: 1.3

Results for COc1cccc(/C=N/Nc2ccc(S(=O)(=O)O)cc2)c1O ?
KCNQ1 act: inactive; hERG rescue: -8; KCNQ1 block: inactive; KCNK9 inh: inactive; KCNK3 inh: inactive; Kir21 inh: 0

Results for COc1ccc(NC(=O)CN2CCN(c3ccccc3C)CC2)cc1 ?
KCNQ1 act: inactive; hERG rescue: -4; KCNQ1 block: inactive; KCNK9 inh: inactive; KCNK3 inh: inactive; Kir21 inh: 0.86

What do the screens show for `O=C(Nc1cc(C(F)(F)F)ccc1-n1cncn1)c1ccc(F)cc1Cl`?
KCNK3 inh: inactive

What do the screens show for `C=C1/C(=C\C=C2/CCC[C@]3(C)[C@@H]([C@H](C)CCCC(C)(C)O)CC[C@@H]23)C[C@@H](O)C[C@@H]1O`?
KCNQ1 act: inactive; hERG rescue: -7; KCNQ1 block: 7*; KCNK9 inh: inactive; Kir21 inh: -0.01

Results for CC(=O)c1ccc(C(=O)N2CCCC(CCC(=O)N(C)CCc3ccccn3)C2)s1 (configuration not stated) ?
KCNQ1 act: inactive; hERG rescue: -6; KCNQ1 block: inactive; KCNK9 inh: inactive; KCNK3 inh: inactive; Kir21 inh: 0.96

How did COc1cccc2sc(Nc3nnc(-c4ccc(F)cc4)o3)nc12 do in these assays?
KCNQ1 act: 94*; hERG rescue: 46*; KCNQ1 block: inactive; KCNK9 inh: inactive; KCNK3 inh: inactive; Kir21 inh: 1.2

What do the screens show for `CN(C)CCCN(C(=O)CCOc1ccccc1)c1nc2c(F)cccc2s1`?
KCNQ1 act: 18*; hERG rescue: -14; KCNQ1 block: inactive; KCNK9 inh: inactive; KCNK3 inh: inactive; Kir21 inh: -0.23

What do the screens show for `Cc1ccc(S(=O)(=O)N(C)C)cc1NC(=S)NC(C)CCC(C)C` (configuration not stated)?
KCNQ1 act: inactive; hERG rescue: -4; KCNQ1 block: inactive; KCNK9 inh: inactive; KCNK3 inh: inactive; Kir21 inh: -0.01

From PubChem BioAssay
